System: HEK-293T
Assay: Multiplex assay against HEK293T;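 as to Population Tubulin-Different-Phenotype (%): share of the cells with healthy nuclei that show this phenotype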
Format: toxicity, cell-based
Conditions: human
In short: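 Cells stained live at seeding with Hoechst33342, BioTracker Green Microtubule Cytoskeleton Dye, MitoTracker Red and Annexin V Alexa Fluor 680 were imaged on a CQ1 microscope at 37°C and 5% CO2 after compound addition. Their classification by CellPathfinder machine-learning gating ran from Hoechst high-intensity objects versus normal cells, to healthy, pyknosed or fragmented nuclei among normal cells, to mitotic or apoptotic among pyknosed cells. Tubulin, mitochondrial-mass and membrane-permeability phenotypes are per cents of healthy-nucleus cells.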

[1] = 12 h, 1 µM, compound concentration 1 uM, replicate 1
[2] = 12 h, 1 µM, compound concentration 1 uM, replicate 2
[3] = 12 h, 10 µM, compound concentration 10 uM, replicate 1
[4] = 12 h, 10 µM, compound concentration 10 uM, replicate 2
[5] = 24 h, 1 µM, compound concentration 1 uM, replicate 1
[6] = 24 h, 1 µM, compound concentration 1 uM, replicate 2
[7] = 24 h, 10 µM, compound concentration 10 uM, replicate 1
[8] = 24 h, 10 µM, compound concentration 10 uM, replicate 2
[9] = 48 h, 1 µM, compound concentration 1 uM, replicate 1
[10] = 48 h, 1 µM, compound concentration 1 uM, replicate 2
[11] = 48 h, 10 µM, compound concentration 10 uM, replicate 1
[12] = 48 h, 10 µM, compound concentration 10 uM, replicate 2

## CN1CCN(CCOc2cc(OC3CCOCC3)c3c(Nc4c(Cl)ccc5c4OCO5)ncnc3c2)CC1 [SARACATINIB]
[1]
  Population Apoptotic (%): 51%
  Population Fragmented Nuclei (%): 11%
  Population Healthy Nuclei (%): 29%
  Population Hoechst High Intensity Objects (%): 15%
  Population Membrane Permeable-Phenotype (%): 2%
  Population Mitochondria Different-Phenotype (%): 89%
  Population Mitotic Cells (%): 48%
  Population Normal (%): 84%
  Population Pyknosed Nuclei (%): 58%
  Population Tubulin-Different-Phenotype (%): 82%
  Total Cell Count: 345
[2]
  Population Apoptotic (%): 22%
  Population Fragmented Nuclei (%): 4%
  Population Healthy Nuclei (%): 31%
  Population Hoechst High Intensity Objects (%): 8%
  Population Membrane Permeable-Phenotype (%): 3%
  Population Mitochondria Different-Phenotype (%): 71%
  Population Mitotic Cells (%): 77%
  Population Normal (%): 91%
  Population Pyknosed Nuclei (%): 63%
  Population Tubulin-Different-Phenotype (%): 58%
[3]
  Population Apoptotic (%): 72%
  Population Fragmented Nuclei (%): 15%
  Population Healthy Nuclei (%): 21%
  Population Hoechst High Intensity Objects (%): 17%
  Population Membrane Permeable-Phenotype (%): 15%
  Population Mitochondria Different-Phenotype (%): 94%
  Population Mitotic Cells (%): 27%
  Population Normal (%): 82%
  Population Pyknosed Nuclei (%): 63%
  Population Tubulin-Different-Phenotype (%): 89%
  Total Cell Count: 223
[4]
  Population Apoptotic (%): 82%
  Population Fragmented Nuclei (%): 6%
  Population Healthy Nuclei (%): 22%
  Population Hoechst High Intensity Objects (%): 7%
  Population Membrane Permeable-Phenotype (%): 2%
  Population Mitochondria Different-Phenotype (%): 100%
  Population Mitotic Cells (%): 17%
  Population Normal (%): 92%
  Population Pyknosed Nuclei (%): 71%
  Population Tubulin-Different-Phenotype (%): 100%
  Total Cell Count: 190
[5]
  Population Apoptotic (%): 54%
  Population Fragmented Nuclei (%): 11%
  Population Healthy Nuclei (%): 36%
  Population Hoechst High Intensity Objects (%): 13%
  Population Membrane Permeable-Phenotype (%): 3%
  Population Mitochondria Different-Phenotype (%): 87%
  Population Mitotic Cells (%): 45%
  Population Normal (%): 86%
  Population Pyknosed Nuclei (%): 52%
  Population Tubulin-Different-Phenotype (%): 65%
  Total Cell Count: 382
[6]
  Population Apoptotic (%): 28%
  Population Fragmented Nuclei (%): 4%
  Population Healthy Nuclei (%): 39%
  Population Hoechst High Intensity Objects (%): 5%
  Population Membrane Permeable-Phenotype (%): 1%
  Population Mitochondria Different-Phenotype (%): 58%
  Population Mitotic Cells (%): 71%
  Population Normal (%): 94%
  Population Pyknosed Nuclei (%): 55%
  Population Tubulin-Different-Phenotype (%): 66%
  Total Cell Count: 217
[7]
  Population Apoptotic (%): 80%
  Population Fragmented Nuclei (%): 12%
  Population Healthy Nuclei (%): 15%
  Population Hoechst High Intensity Objects (%): 23%
  Population Membrane Permeable-Phenotype (%): 0%
  Population Mitochondria Different-Phenotype (%): 100%
  Population Mitotic Cells (%): 19%
  Population Normal (%): 76%
  Population Pyknosed Nuclei (%): 71%
  Population Tubulin-Different-Phenotype (%): 90%
  Total Cell Count: 248
[8]
  Population Apoptotic (%): 88%
  Population Fragmented Nuclei (%): 5%
  Population Healthy Nuclei (%): 25%
  Population Hoechst High Intensity Objects (%): 5%
  Population Membrane Permeable-Phenotype (%): 6%
  Population Mitochondria Different-Phenotype (%): 95%
  Population Mitotic Cells (%): 11%
  Population Normal (%): 94%
  Population Pyknosed Nuclei (%): 69%
  Population Tubulin-Different-Phenotype (%): 85%
  Total Cell Count: 208
[9]
  Population Apoptotic (%): 51%
  Population Fragmented Nuclei (%): 16%
  Population Healthy Nuclei (%): 47%
  Population Hoechst High Intensity Objects (%): 18%
  Population Membrane Permeable-Phenotype (%): 2%
  Population Mitochondria Different-Phenotype (%): 50%
  Population Mitotic Cells (%): 48%
  Population Normal (%): 81%
  Population Pyknosed Nuclei (%): 36%
  Population Tubulin-Different-Phenotype (%): 49%
  Total Cell Count: 448
[10]
  Population Apoptotic (%): 26%
  Population Fragmented Nuclei (%): 4%
  Population Healthy Nuclei (%): 70%
  Population Hoechst High Intensity Objects (%): 5%
  Population Membrane Permeable-Phenotype (%): 1%
  Population Mitochondria Different-Phenotype (%): 32%
  Population Mitotic Cells (%): 73%
  Population Normal (%): 94%
  Population Pyknosed Nuclei (%): 25%
  Population Tubulin-Different-Phenotype (%): 55%
  Total Cell Count: 315
[11]
  Population Apoptotic (%): 73%
  Population Fragmented Nuclei (%): 23%
  Population Healthy Nuclei (%): 30%
  Population Hoechst High Intensity Objects (%): 26%
  Population Membrane Permeable-Phenotype (%): 3%
  Population Mitochondria Different-Phenotype (%): 96%
  Population Mitotic Cells (%): 26%
  Population Normal (%): 73%
  Population Pyknosed Nuclei (%): 45%
  Population Tubulin-Different-Phenotype (%): 78%
  Total Cell Count: 230
[12]
  Population Apoptotic (%): 84%
  Population Fragmented Nuclei (%): 6%
  Population Healthy Nuclei (%): 41%
  Population Hoechst High Intensity Objects (%): 11%
  Population Membrane Permeable-Phenotype (%): 0%
  Population Mitochondria Different-Phenotype (%): 98%
  Population Mitotic Cells (%): 15%
  Population Normal (%): 88%
  Population Pyknosed Nuclei (%): 52%
  Population Tubulin-Different-Phenotype (%): 71%
  Total Cell Count: 204
